PMC5694347 (Clinical cancer research : an official journal of the …, 2015)
Marks after values point to notes of the source that are not given here.

Key:
[1] = tested on: pevonedistat–NEDD8 adduct; assay: Bone marrow aspirate immunohistochemistry for pevonedistat–NEDD8 adduct; assay type: in vivo, human; conditions: one patient treated at 25 mg/m^2, pre-dose and post-dose sample
Outline: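 Patients with marrow involvement received IV pevonedistat over 1 h. Marrow aspirates were taken at screening and 2–6 h after the cycle 1 dose on day 2 (schedule A) or day 4 (schedule B). Aspirates were clotted, formalin-fixed and paraffin-embedded. Adduct-specific antibody was applied 1 h at 37°C, then biotinylated goat anti-rabbit secondary 32 min at room temperature, with DAB detection. Slides were counterstained and whole-slide imaged at 20x.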

[2] = Plasma pharmacokinetics, cycle 1; conditions: human, in vivo
[3] = tested on: patients with relapsed and/or refractory lymphoma or MM; assay: Phase I dose escalation: MTD and DLT determination; assay type: in vivo
[4] = tested on: CDT-1; assay: Skin punch biopsy immunohistochemistry, CDT-1; assay type: in vivo, human; conditions: 3–6 hours after second dose of cycle 1
Outline: (§1)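 IV infusion over 1 h. 2 mm skin punch biopsies were taken at screening and 3–6 h after the cycle 1 dose on day 2 (schedule A) or day 4 (schedule B). On 5 µm sections, CC1 antigen retrieval ran 20 min. Primary antibody was applied 1 h at room temperature, then alkaline phosphatase secondary 32 min, developed with NBT/BCIP. Slides were counterstained and imaged at 20x. Signal was percent stained area of the basal epithelial region.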

[5] = tested on: patients with AML and myelodysplastic syndromes (MDS); conditions: same dosing as schedule B (days 1, 4, 8, 11); cited from earlier work
[6] = tested on: NRF-2; assay: Skin punch biopsy immunohistochemistry, NRF-2; assay type: in vivo, human; conditions: 19 patients, schedule A 25–147 mg/m^2, after second dose of cycle 1
Outline: as §1

[7] = tested on: relapsed and/or refractory lymphoma or MM; assay: Antitumor activity: disease response; assay type: in vivo, human

With `NS(=O)(=O)OC[C@@H]1C[C@@H](n2ccc3c(N[C@H]4CCc5ccccc54)ncnc32)C[C@@H]1O` [pevonedistat] the “Pevonedistat–NEDD8 adduct in bone marrow aspirate” value [1] was “not detected”, the “Dose proportionality of mean Cmax and AUC0–24hr” value [2] was “approximate dose-proportional increases” and the Cmax ([2]; 110 mg/m2) was 1683 (28) ng/mL. It also gave a Tmax ([2]; 110 mg/m2) of 1.08 h, a Cmax ([2]; 110 mg/m2, Cmax) of 1500 ng/mL and a Tmax ([2]; 110 mg/m2, Tmax) of 1.02 h. For the same molecule, the AUC0-τ ([2]; 196 mg/m2) was 12,367 (13) ^c nghr/mL, the Cmax ([2]; 196 mg/m2) was 3751 (53) ng/mL and the “Mean plasma elimination half-life” value ([2]; 196 mg/m2) was 8.5 h. For the same molecule, the Tmax ([2]; 196 mg/m2) was 1.02 (0.9– 1.1) hr, the clearance ([2]; 196 mg/m2) was 472 mL/min and the Cmax ([2]; 196 mg/m2, Cmax) was 4560 ng/mL. For the same molecule, the half-life ([2]; 196 mg/m2, Mean plasma elimination half-life) was ~8.5 h, the half-life ([2]; 196 mg/m2, Plasma elimination half-life, range) was 7.7 to 9.1 h and the Tmax ([2]; 196 mg/m2, Tmax) was 1.1 h. For the same molecule, the half-life ([2]; 196 mg/m2, t½ (terminal disposition half-life)) was 8.5 h, the “DLTs at 261 mg/m^2” value ([3]; in vivo) was “no DLTs were observed” and the “Maximum tolerated dose (MTD)” value ([3]; schedule A: IV days 1, 2, 8, 9 of 21-day cycles) was 110 mg/m^2. The “CDT-1 expression level in skin biopsies vs baseline” value [4] was “increases”, the “MTD in AML/MDS patients” value [5] was 83 mg/m^2 and the “NRF-2 expression in skin, median increase vs baseline” value [6] was 39.4 fold. The “NRF-2 expression in skin, range of increase vs baseline” value [6] was 0–1483 fold, the “Duration of SD” value ([7]; 5 MM patients who received ≥5 cycles) was 3.22–6.01 months and the “Duration of SD” value ([7]; 7 lymphoma patients who received ≥5 cycles) was 3.25–9.53 months. For the same molecule, the “Best response in MM patients” value ([7]; MM patients) was “best responses of only SD”.
